Results published in paper PMC6796967 (Journal of Medicinal Chemistry, 2018).
Residues, ends and D or L forms follow the SMILES beside them.

Test system: human primary fibroblasts
Assay: WST-1 cell viability assay in fibroblasts
Format: cell-based
Details: 0.1–20 μM, 24 h treatment; highest concentration
In short: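 Primary human fibroblasts (GM04390) grown in high-glucose DMEM with 10% heat-inactivated FBS and antibiotics at 3% O2, 5% CO2, 37 °C. Seeded at 100 000 cells/mL, switched to Optimem after 24 h, then given 0.1–20 μM test compound or DMSO at 48 h. After about 24 h, incubated 4 h with 10% WST-1 reagent; absorbance read at 450 nm.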

SMILES: C[C@H](NC(=O)[C@H](Cc1ccc(O)cc1)NC(=O)[C@H](Cc1ccc(O)cc1)NC(=O)[C@@H]1CCCN1C(=O)[C@@H]1CCCN1C(=O)[C@@H]1CCCN1C(=O)[C@@H]1CCCN1C(=O)[C@H](CCCNC(=N)N)NC(=O)[C@H](CCCNC(=N)N)NC(=O)[C@@H](N)CCCNC(=N)N)C(=O)O [Compound 2, RRR-PPPP-YYA-OH] (H-RRRPPPPYYA-OH)
- cytotoxic effects (cell viability, WST-1): did not exert any cytotoxic effects
